Consider 74 compounds from ChEMBL document CHEMBL4371014, “Novel Allosteric Ligands of γ-Aminobutyric Acid Transporter 1 (GAT1) by MS Based Screening of Pseudostatic Hydrazone Libraries” (J Med Chem, 2018).

Where only a bound is given, the exact number is not on record here.

In this experiment the target is Sodium- and chloride-dependent GABA transporter 1 (Mus musculus) (UniProt P31648). In words: Inhibition of NO711 binding to mouse GAT1 expressed in HEK293 cell membranes assessed as residual binding at 1 uM preincubated for 4 hrs followed by NO711 addition and measured after 40 mins by LC-ESI-MS/MS analysis relative to control. An outline of the steps:
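Single hydrazones formed in situ in the presence of mouse GAT1 from one aldehyde (1.0 µM) and hydrazine (200 µM). Formation ran 4 h, then NO711 MS marker was added for 40 min. Specifically bound NO711 was freed from the target and quantified by LC-ESI-MS/MS. Results are % remaining specific binding, means±SD of four replicates.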
As for `COc1cc(/C=N/NCC[C@@H]2CNC[C@H](C(=O)O)C2)cc(OC)c1O` (racemic), the Activity was 62%.

As to `Cc1ccc(-c2cccc(/C=N/NC[C@@H]3CNC[C@H](C(=O)O)C3)c2)cc1` (racemic), the Activity turned out to be 61%.

Consider `Cc1ccc(-c2ccsc2/C=N/NCC[C@@H]2CNC[C@H](C(=O)O)C2)cc1` (racemic), for which the Activity is 83%.

Regarding `Cc1cccc2cc(/C=N/NCC[C@@H]3CNC[C@H](C(=O)O)C3)c(Cl)nc12` (racemic), the Activity came to 62%.

Turning to `Cc1ccccc1-c1ccsc1/C=N/NCC[C@@H]1CNC[C@H](C(=O)O)C1` (racemic), the Activity amounted to 64%.

Turning to `Cc1ccsc1-c1ccccc1/C=N/NCC[C@@H]1CNC[C@H](C(=O)O)C1` (racemic), the Activity is 61%.

Regarding `Cc1ccsc1-c1sc(/C=N/NCC[C@@H]2CNC[C@H](C(=O)O)C2)cc1C` (racemic), the Activity amounted to 79%.

With `Cc1ccsc1-c1sc(/C=N/NC[C@H]2CNC[C@H](C(=O)O)C2)cc1C` (racemic), the Activity is above 50%.

For the compound `Cn1c(/C=N/NC[C@@H]2CNC[C@H](C(=O)O)C2)ccc1-c1ccc(Cl)cc1` (racemic), the Activity came to 87%.

Take `Cn1cnnc1Sc1ccc(/C=N/NCC[C@@H]2CNC[C@H](C(=O)O)C2)o1` (racemic): the Activity stood at 73%.

Take `Cn1cnnc1Sc1ccc(/C=N/NC[C@@H]2CNC[C@H](C(=O)O)C2)o1` (racemic): the Activity is 84%.

In the case of `Nc1ncc(-c2ccccc2/C=N/NC[C@@H]2CNC[C@H](C(=O)O)C2)cn1` (racemic), the Activity came out at 93%.

With `O=C(O)[C@H]1CNC[C@@H](CCN/N=C/c2ccc(-c3cc(C(F)(F)F)cc(C(F)(F)F)c3)o2)C1` (racemic), the Activity was determined as 76%.

Consider `O=C(O)[C@H]1CNC[C@@H](CCN/N=C/c2ccc(-c3cc(C(F)(F)F)ccc3Cl)o2)C1` (racemic), for which the Activity came out at 54%.

With `O=C(O)[C@H]1CNC[C@@H](CCN/N=C/c2ccc(-c3ccc(Br)cc3)o2)C1` (racemic), the Activity is 65%.

Consider `O=C(O)[C@H]1CNC[C@@H](CCN/N=C/c2ccc(-c3ccc(Cl)cc3)o2)C1` (racemic), for which the Activity was found to be 62%.

Regarding `O=C(O)[C@H]1CNC[C@@H](CCN/N=C/c2ccc(-c3ccc(Cl)cc3F)o2)C1` (racemic), the Activity turned out to be 64%.

Consider `O=C(O)[C@H]1CNC[C@@H](CCN/N=C/c2ccc(-c3ccc(Cl)cc3[N+](=O)[O-])o2)C1` (racemic), for which the Activity turned out to be 60%.

Take `O=C(O)[C@H]1CNC[C@@H](CCN/N=C/c2ccc(-c3ccc(F)c(C(F)(F)F)c3)o2)C1` (racemic): the Activity was determined as 72%.

In the case of `O=C(O)[C@H]1CNC[C@@H](CCN/N=C/c2ccc(-c3cccc(C(F)(F)F)c3)o2)C1` (racemic), the Activity came to 70%.

With `O=C(O)[C@H]1CNC[C@@H](CCN/N=C/c2ccc(-c3cccc(Cl)c3)o2)C1` (racemic), the Activity worked out at 69%.

For `O=C(O)[C@H]1CNC[C@@H](CCN/N=C/c2ccc(-c3cccc4ccccc34)o2)C1` (racemic), the Activity was found to be 58%.

On to `O=C(O)[C@H]1CNC[C@@H](CCN/N=C/c2ccc(-c3ccccc3)o2)C1` (racemic), for which the Activity was 61%.

Consider `O=C(O)[C@H]1CNC[C@@H](CCN/N=C/c2ccc(-c3ccccc3C(F)(F)F)o2)C1` (racemic), for which the Activity is 60%.

In the case of `O=C(O)[C@H]1CNC[C@@H](CCN/N=C/c2ccc(-c3ccccc3Cl)o2)C1` (racemic), the Activity was 52%.

As for `O=C(O)[C@H]1CNC[C@@H](CCN/N=C/c2ccc(-c3ccccc3OC(F)(F)F)o2)C1` (racemic), the Activity was determined as 59%.

In the case of `O=C(O)[C@H]1CNC[C@@H](CCN/N=C/c2ccc(-c3ccn[nH]3)o2)C1` (racemic), the Activity was 72%.

As for `O=C(O)[C@H]1CNC[C@@H](CCN/N=C/c2ccc(C#Cc3ccccc3)s2)C1` (racemic), the Activity amounted to 71%.

With `O=C(O)[C@H]1CNC[C@@H](CCN/N=C/c2ccccc2-c2ccsc2)C1` (racemic), the Activity was 80%.

With `O=C(O)[C@H]1CNC[C@@H](CCN/N=C/c2ccccc2-n2cccc2)C1` (racemic), the Activity is 82%.

For the compound `O=C(O)[C@H]1CNC[C@@H](CCN/N=C/c2cccn2-c2ccc(C(F)(F)F)cc2)C1` (racemic), the Activity worked out at 74%.

For the compound `O=C(O)[C@H]1CNC[C@@H](CCN/N=C/c2ccco2)C1` (racemic), the Activity is 60%.

Take `O=C(O)[C@H]1CNC[C@@H](CCN/N=C/c2cnc(-c3ccccn3)nc2)C1` (racemic): the Activity came to 83%.

As for `O=C(O)[C@H]1CNC[C@@H](CCN/N=C/c2csc3ccccc23)C1` (racemic), the Activity was 75%.

For `O=C(O)[C@H]1CNC[C@@H](CCN/N=C/c2sccc2-n2cccc2)C1` (racemic), the Activity was determined as 72%.

Consider `O=C(O)[C@H]1CNC[C@@H](CN/N=C/c2cc(Br)co2)C1` (racemic), for which the Activity worked out at 53%.

In the case of `O=C(O)[C@H]1CNC[C@@H](CN/N=C/c2ccc(-c3ccc(Br)cc3)o2)C1` (racemic), the Activity came out at 59%.

As to `O=C(O)[C@H]1CNC[C@@H](CN/N=C/c2ccc(-c3ccc(Cl)cc3)o2)C1` (racemic), the Activity is 56%.

On to `O=C(O)[C@H]1CNC[C@@H](CN/N=C/c2ccc(-c3ccc(Cl)cc3)s2)C1` (racemic), for which the Activity was 75%.

For `O=C(O)[C@H]1CNC[C@@H](CN/N=C/c2ccc(-c3ccc(Cl)cc3Cl)o2)C1` (racemic), the Activity was 40%.

As to `O=C(O)[C@H]1CNC[C@@H](CN/N=C/c2ccc(-c3ccc(Cl)cc3F)o2)C1` (racemic), the Activity is 67%.

With `O=C(O)[C@H]1CNC[C@@H](CN/N=C/c2ccc(-c3ccc(Cl)cc3[N+](=O)[O-])o2)C1` (racemic), the Activity was determined as 37%.

`O=C(O)[C@H]1CNC[C@@H](CN/N=C/c2ccc(-c3ccc(F)c(C(F)(F)F)c3)o2)C1` (racemic): the Activity stood at 36%.

Turning to `O=C(O)[C@H]1CNC[C@@H](CN/N=C/c2ccc(-c3cccc(C(F)(F)F)c3)o2)C1` (racemic), the Activity turned out to be 38%.

In the case of `O=C(O)[C@H]1CNC[C@@H](CN/N=C/c2ccc(-c3cccc(Cl)c3)o2)C1` (racemic), the Activity stood at 46%.

As to `O=C(O)[C@H]1CNC[C@@H](CN/N=C/c2ccc(-c3ccccc3)[nH]2)C1` (racemic), the Activity came out at 85%.

Take `O=C(O)[C@H]1CNC[C@@H](CN/N=C/c2ccc(-c3ccccc3)o2)C1` (racemic): the Activity came to 68%.

Turning to `O=C(O)[C@H]1CNC[C@@H](CN/N=C/c2ccc(-c3ccccc3)s2)C1` (racemic), the Activity is 55%.

For `O=C(O)[C@H]1CNC[C@@H](CN/N=C/c2ccc(-c3ccccc3Br)o2)C1` (racemic), the Activity is 36%.

As for `O=C(O)[C@H]1CNC[C@@H](CN/N=C/c2ccc(-c3ccccc3C(F)(F)F)o2)C1` (racemic), the Activity turned out to be 49%.

Turning to `O=C(O)[C@H]1CNC[C@@H](CN/N=C/c2ccc(-c3ccccc3Cl)o2)C1` (racemic), the Activity is 48%.

Take `O=C(O)[C@H]1CNC[C@@H](CN/N=C/c2ccc(-c3ccn[nH]3)o2)C1` (racemic): the Activity was 81%.

As to `O=C(O)[C@H]1CNC[C@@H](CN/N=C/c2ccc(Br)o2)C1` (racemic), the Activity is 55%.

With `O=C(O)[C@H]1CNC[C@@H](CN/N=C/c2ccc(I)o2)C1` (racemic), the Activity worked out at 69%.

As to `O=C(O)[C@H]1CNC[C@@H](CN/N=C/c2ccc[nH]2)C1` (racemic), the Activity was 89%.

Take `O=C(O)[C@H]1CNC[C@@H](CN/N=C/c2cccc(-c3ccc(Cl)cc3)c2)C1` (racemic): the Activity was determined as 52%.

In the case of `O=C(O)[C@H]1CNC[C@@H](CN/N=C/c2cccc(-c3ccc(F)cc3)c2)C1` (racemic), the Activity was 50%.

Regarding `O=C(O)[C@H]1CNC[C@@H](CN/N=C/c2cccs2)C1` (racemic), the Activity was determined as 67%.

For `O=C(O)[C@H]1CNC[C@@H](CN/N=C/c2cnc(-c3ccc4ccccc4c3)nc2)C1` (racemic), the Activity was determined as 27%.

Regarding `O=C(O)[C@H]1CNC[C@@H](CN/N=C/c2cnc(-c3cccc4ccccc34)nc2)C1` (racemic), the Activity amounted to 61%.

As to `O=C(O)[C@H]1CNC[C@@H](CN/N=C/c2cnc(-c3ccccc3)nc2)C1` (racemic), the Activity was found to be 55%.

Regarding `O=C(O)[C@H]1CNC[C@@H](CN/N=C/c2cnc(-c3ccccc3F)nc2)C1` (racemic), the Activity turned out to be 68%.

Turning to `O=C(O)[C@H]1CNC[C@@H](CN/N=C/c2cnc(-c3ccco3)nc2)C1` (racemic), the Activity was 73%.

Take `O=C(O)[C@H]1CNC[C@@H](CN/N=C/c2cnc(-c3cccs3)nc2)C1` (racemic): the Activity turned out to be 60%.

As for `O=C(O)[C@H]1CNC[C@@H](CN/N=C/c2cnc(N3CCCCC3)nc2)C1` (racemic), the Activity turned out to be 69%.

Regarding `O=C(O)[C@H]1CNC[C@@H](CN/N=C/c2cnc(NCc3ccccc3)nc2)C1` (racemic), the Activity came out at 60%.

Consider `O=C(O)[C@H]1CNC[C@@H](CN/N=C/c2cnc(SCc3ccccc3)nc2)C1` (racemic), for which the Activity was 53%.

Turning to `O=C(O)[C@H]1CNC[C@@H](CN/N=C/c2cncnc2)C1` (racemic), the Activity was 64%.

Take `O=C(O)[C@H]1CNC[C@@H](CN/N=C/c2sccc2-c2ccc(Cl)cc2)C1` (racemic): the Activity worked out at 80%.

With `O=C(O)[C@H]1CNC[C@H](CN/N=C/c2ccc(-c3ccc(C(F)(F)F)cc3Cl)o2)C1` (racemic), the Activity was above 50%.

For the compound `O=C(O)[C@H]1CNC[C@H](CN/N=C/c2ccc(-c3ccccc3OC(F)(F)F)o2)C1` (racemic), the Activity is above 50%.

As for `O=C(O)[C@H]1CNC[C@H](CN/N=C/c2ccccc2-n2cccc2)C1` (racemic), the Activity is above 50%.

With `O=C(O)[C@H]1CNC[C@H](CN/N=C/c2csc3ccccc23)C1` (racemic), the Activity is above 50%.

For the compound `O=C(O)[C@H]1CNC[C@H](CN/N=C/c2sccc2-n2cccc2)C1` (racemic), the Activity is above 50%.
